14-3-3 Bad inh: disrupts binding of bovine 14-3-3 zeta to phospho-Bad peptide | P63103 | TR-FRET 14-3-3zeta/Dy647-pBad peptide displacement, 1 h | inhibition, % at 21.7 µM | actives 0.71% (n = 220,000) | AID 781;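 active means inhibition above about 70%, limit read from the data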
eIF4E 4G PPI: inhibitors of eIF4E and eIF4G interaction in translation initiation. P63073+Q04637. TR-FRET eIF4E-eIF4GI(517-606) binding, 2 h. inhibition, % at 21.7 µM. actives 0.37% (n = 220,000)
Hck-Nef inh: human Hck-Nef kinase inhibition | P08631 | Recombinant Hck-YEEI plus Nef, Z-Lyte FRET kinase assay | inhibition, % at 20 µM | actives 0.68% (n = 220,000) | AID 463187;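 active means Hck-Nef kinase inhibition above about 50%, limit read from the data; inactive means inhibition below that limit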
Diaphorase act: activates diaphorase or chemically reduces, flagging diaphorase assay artifacts; actives 0.005% (n = 190,000); Diaphorase/resazurin coupled assay, resorufin fluorescence, 16 min; active compounds read high; 1 = vehicle wells, 0 = NADH-free wells; activation factor at 20 µM;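 active means diaphorase activity raised at least twofold by the compound at 20 µM; inactive means activation factor below 2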
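Material: purified diaphorase enzyme from Clostridium kluyveri; Also added: 0.114 mM NADH and 0.1 mM resazurin, final amounts; Doses: single compound dose of 20 µM, 1% DMSO final; Times: 16 min enzyme reaction, ambient temperature; Detection: resorufin fluorescence, excitation 544 nm, emission 590 nm; Measure: increased resorufin signal from activators or reducing compounds.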
NCF1 inh: inhibitors of human p47phox binding. P14598. p47phox/p22phox peptide binding, fluorescence polarization, 2 h. inhibition, % at 24.7 µM. actives 0.53% (n = 220,000)
Target sequence (P14598 whole entry, looked up): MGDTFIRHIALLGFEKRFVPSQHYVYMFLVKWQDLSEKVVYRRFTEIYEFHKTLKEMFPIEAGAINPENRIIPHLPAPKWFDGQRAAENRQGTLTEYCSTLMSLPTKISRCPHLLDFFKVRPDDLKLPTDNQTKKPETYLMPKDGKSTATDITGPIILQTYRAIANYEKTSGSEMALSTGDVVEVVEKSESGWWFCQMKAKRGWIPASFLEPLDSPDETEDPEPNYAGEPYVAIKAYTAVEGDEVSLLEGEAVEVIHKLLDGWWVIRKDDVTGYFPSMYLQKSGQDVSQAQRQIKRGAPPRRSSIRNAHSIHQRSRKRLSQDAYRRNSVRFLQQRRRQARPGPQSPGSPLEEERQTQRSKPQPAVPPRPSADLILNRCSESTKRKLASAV
A number is an active result; - = inactive; . = not tested or not shown; ! = a repeat was not active; [ ] = dose if it differs, or a comment. This is a sample that favours compounds with a hit; in the whole collection about 2% have one here.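 How the source made its calls, unless noted: active means inhibition above about 30% (limit read from the data); inactive means the rest.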

SMILES	14-3-3 Bad inh	eIF4E 4G PPI	Hck-Nef inh	Diaphorase act	NCF1 inh
CC(C)NCCOCCSc1ccc(Cl)cc1	83	-	-	-	-
Brc1ccc(-c2nc(N/N=C/c3cccnc3)c3ccccc3n2)cc1	-	-	-	-	-
COc1cccc(N2CC(O)=C(c3nc4ccccc4c(=O)[nH]3)C2=N)c1	-	-	-	-	-
COc1ccc(OC)c(C2C(C#N)=C(N)Oc3cc(N)ccc32)c1 (configuration not stated)	-	-	-	-	-
Cc1cc(N2CCOCC2)nc2cc(O)ccc12	80	-	-	-	-
Cc1nnc(SCC(=O)Nc2ccccc2)[nH]c1=O	-	-	-	-	-
CN1CCN(c2nc(-c3cccnc3)nc3ccccc23)CC1	-	-	-	-	-
O=C(CSc1nc2ccc(Nc3nc(N4CCCC4)nc(N4CCCC4)n3)cc2s1)NCc1ccco1	-	92	-	.	-
O=C(Cn1nnc(-c2ccccc2)n1)NCc1ccco1	-	-	-	-	-
CCCCOc1cc(C(=O)NCCN(CC)CC)c2ccccc2n1	-	74!	-	-	-
N#CC(=C=[N-])c1nc2ccccc2nc1-[n+]1cccc(NC(=O)c2ccc(F)cc2)c1	-	-	-	.	-
NS(=O)(=O)c1ccc(-c2ccc(/C=C3\SC(=S)N(C4CCS(=O)(=O)C4)C3=O)o2)cc1 (configuration not stated)	-	-	-	.	36
CC1CCCCN1C(=O)Cn1cnc2cc([N+](=O)[O-])ccc2c1=O (configuration not stated)	-	-	-	-	-
Cc1ccc(NS(=O)(=O)c2cc([N+](=O)[O-])ccc2N/N=C/c2sc(N3CCOCC3)nc2-c2ccccc2)c(C)c1	-	-	-	.	-
Fc1ccc(C2CC(c3ccco3)=NN2c2ccccc2)cc1 (configuration not stated)	-	-	-	-	-
O=c1c(-c2nc3ccccc3s2)cccn1Cc1ccccc1	-	-	-	-	-
O=C(Nc1ccccc1N1CCCC1)c1cccc(-c2cc3ccccc3oc2=O)c1	-	-	-	-	-
Cc1cc(=O)oc2cc3c(cc12)OCCO3	-	-	-	-	-
CCn1c(=N)c(C(=O)NC)cc2c(=O)n3cccc(C)c3nc21	-	-	.	-	-
COc1cc(CO)ccc1Oc1nc2ccccc2n2cnnc12	-	-	-	.	-
O=C1c2ccccc2C(=O)N1/N=C/c1ccc(O)c(O)c1O	-	98.4	-	.	-
Cc1cc(=O)oc2cc(OC(C)C)ccc12	-	-	-	-	-
C(=N\NCc1ccccc1)/c1ccc2ncccc2c1	-	-	-	.	-
CC(=O)c1ccc(N2Cc3ccccc3C2=NC(=O)c2cccs2)cc1	-	-	-	-	38.0
CCOC(=O)C(C)n1ncn2cccc2c1=O (configuration not stated)	-	43[fluorescence artefact?]	-	-	-
SMILES	14-3-3 Bad inh	eIF4E 4G PPI	Hck-Nef inh	Diaphorase act	NCF1 inh
COc1cc(/C=C2\SC(=O)N(Cc3ccc(F)cc3)C2=O)cc([N+](=O)[O-])c1O	-	-	-	-	-
CCOC(=O)c1c(C)n(C)c2ccc(OC(=O)c3ccco3)cc12	-	-	-	-	-
COc1nnc(-c2ccccc2)s1	-	-	-	-	-
CN(C)/C=C1\C(=O)ON=C1c1ccccc1	-	-	-	-	-
CCCCCCCC(=O)NC1=NC(=O)C(C)(C)S1	-	-	-	.	-
CCOC(=O)c1oc2cccc(O)c2c1CN(Cc1ccccc1)C(C)=O	-	-	-	-	32.8
Cc1ccc(Cl)cc1NC1=C/C(=N\S(=O)(=O)c2cccs2)c2ccccc2C1=O	-	-	-	-	84
O=c1[nH]cc(N(CCO)CCO)c(=O)[nH]1	-	93.9	-	.	-
CN(C)Cc1c(O)c(Cl)cc2c3c(c(=O)oc12)CCCC3	-	-	137.0	-	-
Cc1cccn2c(=O)c3cc(C(=O)NC4CCCC4)c(=N)n(C4CCCC4)c3nc12	-	-	66	-	-
Cc1ccc(-c2ccc(/C=N/NC(=O)Cc3nnc(N)s3)o2)cc1Cl	-	-	-	.	-
Cc1cccc(-c2nnc(SCC3CNC(=O)O3)n2-c2ccc(Cl)cc2)c1 (configuration not stated)	-	45	-	-	-
CCOC(=O)c1sc(/N=C/N(C)C)nc1C	-	-	-	-	-
CCN(CC)Cc1c(O)c(Cl)cc2c3c(c(=O)oc12)CCCC3	-	-	112.6	-	-
N#CCc1nn2c3c(cnc2c1C#N)C(=O)CCC3	-	-	-	-	-
Cc1cc(C)n(-c2nc3ccccc3c(=O)n2OCc2ccc(F)cc2)n1	70[fluorescence artefact?]	-	-	-	-
CCOC(=O)c1cnc(/N=C/N(C)C)s1	96.9	-	-	-	-
Cn1c(C(C#N)C2=C(Cl)C(=O)N(c3ccccc3)C2=O)nc2ccccc21 (configuration not stated)	-	-	-	-	48
CCNc1nc(=S)nc(NCc2ccccc2)[nH]1	-	-	-	-	-
Cc1cccc(N2CCN(C(=S)Nc3ccc4nc(N5CCN(C)CC5)cc(C)c4c3)CC2)c1C	-	-	-	-	44
O=C(CSc1nc2ccc(Nc3nc(N4CCOCC4)nc(N4CCOCC4)n3)cc2s1)N1CCOCC1	-	-	-	-	-
CN1CCN(S(=O)(=O)c2ccc(N3CCN(S(=O)(=O)/C=C/c4ccccc4)CC3)nc2)CC1	72	-	-	-	40
COC(=O)C1=CN(Cc2cccs2)C=C(C(=O)OC)C1c1cccc(OC)c1OC	-	-	-	-	-
CCOC(=O)C1(Cc2cccc(OC)c2)CCCN(Cc2cc(C(C)C)n[nH]2)C1 (configuration not stated)	-	-	-	-	-
CCN(CC)S(=O)(=O)c1cccc(C(=O)Nc2ccc3c(c2)OCO3)c1	-	-	-	-	-
SMILES	14-3-3 Bad inh	eIF4E 4G PPI	Hck-Nef inh	Diaphorase act	NCF1 inh
N#CC(=C=[N-])c1nc2ccccc2nc1-[n+]1cccc(NC(=O)c2cccs2)c1	-	-	-	.	48
Cc1ccccc1NC(=O)CCC(=O)OCC(=O)c1cccc([N+](=O)[O-])c1	-	-	-	-	32
CC1CCN(C(c2cccs2)c2nnnn2Cc2ccccc2)CC1 (configuration not stated)	79	-	-	-	-
CCn1c(C)nc2cc(C(=O)n3cc(C(=O)c4ccccc4O)cn3)ccc21	-	-	89	-	-
Oc1cc(-n2cccn2)c(O)cc1-n1cccn1	-	-	-	.	-
CCOC(=O)c1cc2ccc(OC(=O)c3ccco3)cc2oc1=O	-	-	136.2	-	-
C=CCNC(=O)COc1cc(C)ccc1C	-	40	-	-	-
O=C(Cc1ccc(Cl)cc1)Nc1ccc(-c2nnc(-c3ccco3)o2)cc1	-	-	-	-	-
